Bioassay records (PubChem)
Only some compounds are listed: those with a hit (about 2.2% of all), similar ones and a draw of the others.
DNMT1 inh: inhibitors of human DNMT1. P26358. DNMT1 molecular beacon, Hinp1I cleavage, fluorescence. inhibition (reported as % activation of signal), % at 10 µM. 360,000 compounds, 0.83% hits; in the data active = inhibition above about 50%
LMPTP inh: LMPTP (human) inhibition | recombinant LMPTP-A, OMFP fluorogenic substrate, fluorescence intensity | inhibition, % at 20 µM | AID 651560 | 360,000 compounds, 0.22% hits;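 active = compounds that cut the enzyme signal by at least half of the control window in the single-dose screen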;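 also: plate controls were DMSO wells with enzyme plus substrate for no effect and substrate without enzyme for full effect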
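Test system: LMPTP-A, protein tyrosine phosphatase of low molecular weight; Input: 0.625 nM enzyme; Incubation: 50 min dark incubation at room temperature; Signal: endpoint fluorescence intensity from OMFP dephosphorylation; Read-out basis: % inhibition versus control wells.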
STEP inh: inhibitors of human striatal-enriched phosphatase STEP; recombinant STEP, OMFP fluorogenic substrate, fluorescence; inhibition, % at 20 µM; 360,000 compounds, 0.25% hits; AID 588621;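 active = inhibition at 20 µM, scaled per plate between control wells, above about 37%, limit read from the data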;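 also: 0% = DMSO with enzyme and substrate and 100% = substrate only without enzyme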
Target sequence (P54829 whole entry, looked up): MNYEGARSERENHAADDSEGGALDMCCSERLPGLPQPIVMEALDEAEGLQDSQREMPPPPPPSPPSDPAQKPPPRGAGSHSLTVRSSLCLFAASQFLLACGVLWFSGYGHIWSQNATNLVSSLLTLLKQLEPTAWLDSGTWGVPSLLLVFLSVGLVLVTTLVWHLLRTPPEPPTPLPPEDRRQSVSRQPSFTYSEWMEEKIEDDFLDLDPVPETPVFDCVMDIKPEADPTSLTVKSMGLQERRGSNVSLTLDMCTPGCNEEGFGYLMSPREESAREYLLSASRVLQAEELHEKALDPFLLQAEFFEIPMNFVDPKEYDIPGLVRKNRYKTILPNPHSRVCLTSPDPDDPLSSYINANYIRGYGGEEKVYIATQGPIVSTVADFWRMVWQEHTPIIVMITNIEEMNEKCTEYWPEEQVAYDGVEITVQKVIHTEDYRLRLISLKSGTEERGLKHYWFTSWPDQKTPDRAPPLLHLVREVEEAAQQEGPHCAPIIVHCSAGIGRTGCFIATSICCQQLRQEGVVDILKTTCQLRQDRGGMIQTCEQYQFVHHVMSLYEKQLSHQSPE
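medium = Bis-Tris buffer pH 6.0, 2.5 mM DTT, 0.005% Tween 20 | test system = STEP (striatal-enriched tyrosine phosphatase) enzyme, cell-free | measure = normalized % inhibition | compound dosing = 20 µM, 1% DMSO | also added = 25 µM OMFP | schedule = reaction 20 min, ambient temperature | measured by = fluorescence read at 480 nm ex / 540 nm em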
GRK2 aptamer HTS: inhibitors of human GRK2 displacing RNA aptamer; bead flow cytometry, FAM-aptamer displacement from GRK2; inhibition of aptamer binding, % at 10 µM; 330,000 compounds, 0.59% hits; P25098;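 active = inhibition of aptamer binding above 40%, roughly 3 SD of noise, on plates passing a quality check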;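 also: median bead fluorescence of bound FAM aptamer so fluorescent compounds give negative values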
Scp1 inh: Scp-1 (human) phosphatase inhibition. Q9GZU7. Recombinant Scp1, phosphopeptide, malachite green phosphate absorbance. inhibition, % at 20 µM. 340,000 compounds, 0.88% hits;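 active = inhibition above about 50% at 20 µM, limit read from the data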;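 also: plate controls were DMSO wells with enzyme for no effect and wells lacking enzyme for full effect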
Target sequence (Q9GZU7 76-261 limits assumed): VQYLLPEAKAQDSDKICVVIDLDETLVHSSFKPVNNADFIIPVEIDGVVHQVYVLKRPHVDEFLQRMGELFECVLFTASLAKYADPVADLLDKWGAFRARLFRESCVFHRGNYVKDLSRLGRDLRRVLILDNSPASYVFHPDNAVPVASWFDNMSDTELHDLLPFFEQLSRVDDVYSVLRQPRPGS
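Assay system: SCP-1 catalytic fragment, aa 76-261 | Buffer or medium: Tris acetate buffer pH 5.5 with MgCl2 and Tween-20 | Compound: One concentration, 20 µM, with 1.0% DMSO | Also added: Phospho 17-mer peptide substrate | Signal: Absorbance at 630 nm | Incubation: 45 min enzyme reaction at room temperature | Measure: % inhibition of SCP-1 phosphate liberation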
SUMO1 PPI mod: alters human SUMO1 binding to SIM partners; P63165; SUMO1 binding to a labelled peptide, TR-FRET, 1 h; inhibition, % at 20 µM; 360,000 compounds, 0.33% hits; AID 602429; in the data active = inhibition above about 37%
GRK2 inh confirm: confirmation of human GRK2 inhibitors displacing RNA aptamer; shares compounds with GRK2 aptamer HTS; bead-bound GRK2, FAM-aptamer displacement, flow cytometry; aptamer displacement, % at 10 µM; 2,000 compounds, 4% hits;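 active = aptamer displacement above 40%, near three times the noise of non-fluorescent compounds, on plates passing quality checks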;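 also: negative values mostly reflect intrinsic compound fluorescence rather than true enhancement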
Aptamer quench 1: quenches fluorescent RNA aptamer, GRK2 hit artifact | Fluorescent RNA aptamer beads, quenching, flow cytometry; active compounds read high | shares compounds with GRK2 aptamer HTS | AID 504521 | 110 tested, under 10 active | fluorescence change (kMESF span), kMESF (test concentration not listed);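 active = compounds whose bead fluorescence drops by more than 37 kMESF across the dose range, marking them as dye quenchers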
Aptamer quench SP: quenches fluorescent RNA aptamer, GRK2 hit artifact | AID 504580 | shares compounds with GRK2 aptamer HTS | fluorescence response (% of DMSO), % at 10 µM | Carboxyfluorescein RNA aptamer on beads, flow cytometry quenching; active compounds read low | 2,000 tested, under 10 active;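 active = compounds that quench the bead-bound fluorescent RNA probe, cutting fluorescence to under half of the solvent control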;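 also: counterscreen run without GRK2 so only probe quenching by compound is measured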
GRK2 confirm 2: confirmation of human GRK2 inhibitors binding RNA aptamer site | shares compounds with GRK2 aptamer HTS | bead-bound GRK2, FAM-aptamer displacement, flow cytometry | inhibition of aptamer binding, % at 10 µM | 360 tested, under 10 active | AID 504782;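 active = inhibition of aptamer binding above 40%, about triple the noise seen with nonglowing compounds, on plates passing quality control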;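 also: negative values mostly come from compounds that fluoresce themselves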
FAM quench SP: counter-screen for GRK2 binding hits: quenchers of fluorescent RNA aptamer. shares compounds with GRK2 aptamer HTS. carboxyfluorescein RNA aptamer beads, flow cytometry quenching; active compounds read low. fluorescence response vs DMSO, % at 10 µM. 360 tested, under 10 active;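 active = response vs DMSO under 50%, meaning signal dropped by over half, treated as fluorescence quencher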;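 also: labelled aptamer on streptavidin beads without GRK2 as a quench counter-screen; 100% = bead fluorescence of DMSO wells and lower means quenching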
FAM quench DR: counter-screen for GRK2 aptamer binding inhibitors: aptamer fluorescence quenching | shares compounds with GRK2 aptamer HTS | Bead-bound FAM RNA aptamer fluorescence quenching, flow cytometry; active compounds read low | 35 tested, under 10 active | fluorescence ratio to DMSO, % at 11.1 µM;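 active = compounds that dim the fluorescent label, raw bead signal shifting by over 33 units between lowest and highest dose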
The depositor's hits bear a star; · = no result shown.

SMILES	DNMT1 inh	LMPTP inh	STEP inh	GRK2 aptamer HTS	Scp1 inh	SUMO1 PPI mod	GRK2 inh confirm	Aptamer quench SP	others
Cc1ccccc1N1CC(C(=O)Nc2nnc(SCC(=O)Nc3nccs3)s2)CC1=O (stereo unspecified)	-4.4	-0.6	0.2	3.0	2.8	15.8	·	·
Cc1cc(C)cc(C(=O)NC(CC(N)=O)c2ccc(N3CCC(Cc4ccccc4)CC3)c([N+](=O)[O-])c2)c1 (stereo unspecified)	-8.4	3.1	-1.2	0.0	-4.4	2.3	·	·
CCc1nc2ccc(C(=O)NCc3ccc4c(c3)OCO4)cn2c1N(C)Cc1ccc(OC)cc1	-1.4	3.7	3.4	·	·	-1.3	·	·
Cc1cc(C(=O)N2CCc3ccccc32)c2cc(F)ccc2n1	1.2	2.3	-0.2	76.0*	-3.0	1.5	2.2	102.3
C[C@H](CO)N1C[C@H](C)[C@@H](CN(C)Cc2ccc3cccnc3c2)OCc2cnnn2CCCC1=O	1.6	-1.3	-0.7	·	·	-4.1	·	·
Cc1cc(C)n(-c2nc3c(c(=O)[nH]c(=O)n3C)n2CC(O)COc2ccc(Cl)cc2Cl)n1 (stereo unspecified)	-2.9	-0.5	-2.9	72.0*	3.8	-0.5	2.6	96.3
CC(=O)N[C@H](Cc1c[nH]c2ccccc12)C(=O)O	2.4	-1.2	2.0	1.0	-6.3	3.3	·	·
CN(C)S(=O)(=O)c1cc([N+](=O)[O-])ccc1N1CCCCCC1	-4.7	1.9	1.5	0.0	-3.3	-24.3	·	·
Cc1c(C(=O)NCc2cccc(C(F)(F)F)c2)sc(=O)n1Cc1cccc(F)c1	-6.4	3.9	1.5	·	·	1.1	·	·
CCCCn1nnnc1C1(C)CCC(=O)N1Cc1cc(OC)ccc1OC (stereo unspecified)	·	-1.3	·	·	·	-1.7	·	·
Cc1ccc[n+](CC(=O)c2ccc(Br)cc2)c1	0.4	-2.0	0.6	75.0*	-8.3	0.1	-0.7	94.4
CC(NC(=O)COC(=O)c1c[nH]c2ccccc12)c1ccccc1 (stereo unspecified)	-3.4	0.6	1.8	31.0	-3.9	3.7	-1.3	99.9
Cc1ccccc1OCc1nc2ccccc2c(=O)n1/N=C/c1cn[nH]c1-c1ccccc1	-4.6	1.9	-3.2	3.0	-4.4	0.4	·	·
CC(NC(=O)c1cccc(S(=O)(=O)N2CCN(C)CC2)c1)c1ccc(Cl)cc1Cl (stereo unspecified)	-5.3	0.4	1.1	75.0*	-5.7	0.2	-3.4	96.7
OCc1cccc(-c2csc(C(O)c3ccco3)n2)c1 (stereo unspecified)	-3.8	1.1	-0.7	·	·	-6.5	·	·
O=C(CN1CCc2ccccc21)NC(=O)NCc1ccccc1	-2.9	0.9	-0.8	42.0*	-5.2	1.5	70.1*	100.6	Aptamer quench 1=11.1;FAM quench DR=101.0
O=C(OCCOc1ccccc1)c1n[nH]c2ccccc12	-0.2	1.6	3.7	78.0*	-10.4	0.6	3.6	97.2
Cn1cnc2ncnn2c1=S	3.0	-2.0	-2.5	·	·	3.0	·	·
CCCS(=O)(=O)NC(=O)C1(C)CCN(C(=O)Cc2cccc(OC)c2)C1 (stereo unspecified)	2.4	-2.4	-1.6	·	·	3.1	·	·
O=C(Nc1nnc([C@H]2C[C@H](O)[C@@H](CO)O2)s1)c1ccc(Oc2ccccc2)cc1	2.1	-1.9	-3.0	·	·	5.5	·	·
Cc1nn(CC(=O)N(C)Cc2ccc(F)cc2)c(C)c1[N+](=O)[O-]	-0.5	-1.0	-1.0	100.0*	-2.7	0.6	·	·	GRK2 confirm 2=7.4;FAM quench SP=102.0
Cc1cccc(CN2CCN(C3CN(Cc4ccc([N+](=O)[O-])cc4)S(=O)(=O)C3)CC2)c1 (stereo unspecified)	-3.2	5.0	-2.4	·	·	-16.7	·	·
C[C@H]1CN([C@@H](C)CO)C(=O)CCCn2cc(nn2)CO[C@@H]1CN(C)C(=O)Nc1ccc(F)cc1	5.1	-0.5	0.3	·	·	8.4	·	·
COc1ccc(OCCCC(=O)OCC(=O)N2CCN(S(=O)(=O)c3ccc(C)cc3C)CC2)cc1	1.4	1.7	-2.0	·	-5.5	-0.5	·	·
OC[C@@H]1CN(Cc2ccc3c(c2)OCO3)C[C@H](n2cnc3c(NCc4ccncc4)ncnc32)O1	6.2	-1.6	-3.1	·	·	0.1	·	·
SMILES	DNMT1 inh	LMPTP inh	STEP inh	GRK2 aptamer HTS	Scp1 inh	SUMO1 PPI mod	GRK2 inh confirm	Aptamer quench SP	others
CC(C)(C)c1ccc(C(=O)N2CCNCC2)cc1	-3.7	-5.0	-0.7	65.0*	-10.7	0.0	2.7	103.1
C[C@H](O)[C@@H]1C(=O)N2CCc3c([nH]c4ccccc34)[C@@H]2C[C@@H]1N(C)C(=O)c1cc(Cl)cc(Cl)c1	-6.3	1.5	1.9	·	·	6.9	·	·
C[C@@H]1CN([C@@H](C)CO)S(=O)(=O)c2ccc(C#CC(C)(C)O)cc2O[C@H]1CN(C)C(=O)C1CCCCC1	0.4	-1.8	2.3	·	·	3.4	·	·
Cc1ccc(/C=C2/C(=N)N3N=C(CC(=O)N4CCCC4)SC3=NC2=O)o1	2.1	1.1	0.0	0.0	-4.5	-13.8	-0.4	98.4
CCCC(=O)N1CCCC(c2cc(C(=O)Nc3ccccc3)no2)C1 (stereo unspecified)	5.5	0.6	-2.8	·	·	2.5	·	·
CC(CC(=O)Nc1ccc(Br)cc1F)S(=O)(=O)c1ccc2c(c1)NC(=O)CO2 (stereo unspecified)	-0.9	-4.8	-1.4	0.0	-15.4	-2.6	·	·	GRK2 confirm 2=-7.8;FAM quench SP=102.0
O=C1/C(=C/C=C/c2ccco2)SC(=S)N1NS(=O)(=O)c1ccccc1	86.9*	61.5*	42.6*	95.0*	82.2*	112.2*	8.9	95.6
O=C(Cn1cc(C(F)(F)F)ccc1=O)Nc1ccc2c(c1)OCO2	4.7	-0.3	-0.7	·	·	0.6	·	·
COC(=O)C1=C(C(=O)OC)C(C(=O)OC)C(C(=O)OC)C(C(=O)OC)(C(=O)OC)C(C(=O)OC)=C1C(=O)OC (stereo unspecified)	0.2	1.2	-2.7	·	-0.3	-4.8	·	·
O=C(Nc1ccc(F)c(Cl)c1)Nc1nnc([C@H]2C[C@H](O)[C@@H](CO)O2)s1	0.4	-1.6	-4.0	·	·	3.4	·	·
O=C(Nc1cccc(O)c1)c1noc2c1CCCCC2	7.7	-2.1	-4.7	0.0	-6.3	2.2	·	·
